In ChEMBL document CHEMBL3243919, “11,12-Secoprostaglandins. 3. 8-Alkylthio(sulfinyl and sulfonyl)-12-hydroxyalkanoic acids and related compounds” (J Med Chem, 1977):
Active and inactive are the calls of the source. The calls are words filed in the database; no cut-off is given here.

Key:
Mus musculus [1] = species: Mus musculus; experiment: Binding affinity to prostanoid receptor in [8-14C]adenine-treated CD-1 mouse ovary assessed as increase in c-AMP production at 1 ug/ml after 30 mins by paper chromatographic analysis in presence of phosphodiesterase inhibitor theophylline relative to control; format: tissue-based; conditions: Female gonad
Outline: (§1)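 Mouse ovaries, three per incubation (15-25 mg), preincubated 1 h at 37 °C with shaking in aerated Krebs-Ringer phosphate buffer pH 7.2 containing [8-14C]adenine. Theophylline and test compound (in Me2SO) were then added, with a further 30 min at 37 °C. Stopped with trichloroacetic acid, homogenized and centrifuged. [14C]-cAMP isolated, including paper chromatography. Result is fold increase over untreated ovaries.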

Mus musculus [2] = species: Mus musculus; experiment: Binding affinity to prostanoid receptor in [8-14C]adenine-treated CD-1 mouse ovary assessed as increase in c-AMP production at 25 ug/ml after 30 mins by paper chromatographic analysis in presence of phosphodiesterase inhibitor theophylline relative to control; format: tissue-based; conditions: Female gonad; outline: as §1
Mus musculus [3] = species: Mus musculus; experiment: Binding affinity to prostanoid receptor in [8-14C]adenine-treated CD-1 mouse ovary assessed as increase in c-AMP production at 100 ug/ml after 30 mins by paper chromatographic analysis in presence of phosphodiesterase inhibitor theophylline relative to control; format: tissue-based; conditions: Female gonad; outline: as §1
Mus musculus [4] = species: Mus musculus; experiment: Binding affinity to prostanoid receptor in [8-14C]adenine-treated CD-1 mouse ovary assessed as increase in c-AMP production at 10 ug/ml after 30 mins by paper chromatographic analysis in presence of phosphodiesterase inhibitor theophylline relative to control; format: tissue-based; conditions: Female gonad; outline: as §1
Mus musculus [5] = species: Mus musculus; experiment: Binding affinity to prostanoid receptor in [8-14C]adenine-treated CD-1 mouse ovary assessed as increase in c-AMP production at 50 ug/ml after 30 mins by paper chromatographic analysis in presence of phosphodiesterase inhibitor theophylline relative to control; format: tissue-based; conditions: Female gonad; outline: as §1
Mus musculus [6] = species: Mus musculus; experiment: Binding affinity to prostanoid receptor in [8-14C]adenine-treated CD-1 mouse ovary assessed as increase in c-AMP production at 200 ug/ml after 30 mins by paper chromatographic analysis in presence of phosphodiesterase inhibitor theophylline relative to control; format: tissue-based; conditions: Female gonad; outline: as §1
Rattus norvegicus [7] = species: Rattus norvegicus; experiment: Binding affinity to prostanoid receptor in rat lipocytes assessed as compound equivalent to cold PGE1 in displacing [3H]-PGE1 from receptor after 60 mins; format: cell-based
Outline: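 Test compound incubated with 0.4 ng [3H]-PGE1 and 125 µg rat lipocyte binding preparation for 60 min at 37 °C. Bound [3H]-PGE1 then measured. Three test concentrations, run in duplicate.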

Mus musculus [8] = species: Mus musculus; experiment: Binding affinity to prostanoid receptor in [8-14C]adenine-treated CD-1 mouse ovary assessed as increase in c-AMP production at 0.1 ug/ml after 30 mins by paper chromatographic analysis in presence of phosphodiesterase inhibitor theophylline relative to control; format: tissue-based; conditions: Female gonad; outline: as §1
Homo sapiens [9] = species: Homo sapiens; experiment: Binding affinity to prostanoid receptor in [8-14C]adenine-treated human psoriatic skin slices assessed as increase in c-AMP production at 25 ug/ml after 30 mins by paper chromatographic analysis relative to control
Outline: (§2)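 Psoriatic skin biopsied from patients off medication ≥48 h, under sc 1-2% lidocaine, and cut into 10-30 mg slices. Preincubated with [14C]adenine about 60 min at 22 °C, then 45 min at 37 °C, then 30 min at 37 °C with test compound. Stopped with TCA to 2.5%, then pulverized at -70 °C and homogenized. Supernatant [14C]-cAMP expressed as fold over unmedicated slices; average of four experiments.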

Homo sapiens [10] = species: Homo sapiens; experiment: Binding affinity to prostanoid receptor in [8-14C]adenine-treated human psoriatic skin slices assessed as increase in c-AMP production at 50 ug/ml after 30 mins by paper chromatographic analysis relative to control; outline: as §2
Homo sapiens [11] = species: Homo sapiens; experiment: Binding affinity to prostanoid receptor in [8-14C]adenine-treated human psoriatic skin slices assessed as increase in c-AMP production at 100 ug/ml after 30 mins by paper chromatographic analysis relative to control; outline: as §2
Homo sapiens [12] = species: Homo sapiens; experiment: Binding affinity to prostanoid receptor in [8-14C]adenine-treated human psoriatic skin slices assessed as increase in c-AMP production at 200 ug/ml after 30 mins by paper chromatographic analysis relative to control; outline: as §2
[13] = target: T1, 15-hydroxyprostaglandin dehydrogenase [NAD(+)] (Homo sapiens, UniProt P15428); experiment: Metabolic stability of the compound assessed as 15-hydroxyprostanoid dehydrogenase (unknown origin)-mediated metabolite formation; format: ADME
T1 sequence (P15428 whole entry): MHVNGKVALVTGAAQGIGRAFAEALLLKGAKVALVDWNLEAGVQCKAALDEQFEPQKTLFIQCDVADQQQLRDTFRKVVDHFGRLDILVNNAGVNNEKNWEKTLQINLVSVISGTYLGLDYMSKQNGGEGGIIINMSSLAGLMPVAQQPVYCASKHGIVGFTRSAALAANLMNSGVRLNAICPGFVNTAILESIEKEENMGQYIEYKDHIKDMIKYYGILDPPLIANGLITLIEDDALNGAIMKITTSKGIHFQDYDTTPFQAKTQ

Canis familiaris = experiment: Antisecretory activity in dog assessed as reduction of gastric acid release at 12.3 mg/kg, po; format: functional, organism-based; parameters: dose 12.3 mg/kg; conditions: Canis lupus familiaris, Stomach
Outline: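 Given orally to dogs at 12.3 mg/kg; gastric acid antisecretory effect assessed.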

Rattus norvegicus [14] = experiment: Antihypertensive activity in spontaneous hypertensive rat model up to 40 mg/kg, po; format: functional, organism-based; parameters: dose 40 mg/kg
Outline: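 Spontaneously hypertensive rats dosed po at up to 40 mg/kg; antihypertensive effect assessed.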

Lymphocyte [15] = experiment: Inhibition of antigen-induced lymphocyte (unknown origin) transformation at 10 ug/mL relative to control; format: functional
Lymphocyte [16] = experiment: Inhibition of antigen-induced lymphocyte (unknown origin) transformation at 1 ug/mL relative to control; format: functional
Mus musculus [17] = species: Mus musculus; experiment: Binding affinity to prostanoid receptor in [8-14C]adenine-treated CD-1 mouse ovary assessed as increase in c-AMP production at 0.01 ug/ml after 30 mins by paper chromatographic analysis in presence of phosphodiesterase inhibitor theophylline relative to control; format: tissue-based; conditions: Female gonad; outline: as §1
Mus musculus [18] = species: Mus musculus; experiment: Binding affinity to prostanoid receptor in [8-14C]adenine-treated CD-1 mouse ovary assessed as increase in c-AMP production at 0.05 ug/ml after 30 mins by paper chromatographic analysis in presence of phosphodiesterase inhibitor theophylline relative to control; format: tissue-based; conditions: Female gonad; outline: as §1
Homo sapiens [19] = species: Homo sapiens; experiment: Binding affinity to prostanoid receptor in [8-14C]adenine-treated human psoriatic skin slices assessed as increase in c-AMP production at 10 ug/ml after 30 mins by paper chromatographic analysis relative to control; outline: as §2

| fold change (FC) (Mus musculus [1]) | fold change (FC) (Mus musculus [2]) | fold change (FC) (Mus musculus [3]) | fold change (FC) (Mus musculus [4]) | INH (Rattus norvegicus [7]) | Compound | further results |
| --- | --- | --- | --- | --- | --- | --- |
| 2 | 14 | 23 | 11 | 1700 ngequiv | CCCCCC(O)CCCC(CCCCCCC(=O)O)C(C)=O (stereo not drawn) | fold change (FC) (Mus musculus [5]): 16; fold change (FC) (Mus musculus [6]): 16 |
| 10 | 26 |  | 25 | 10 ngequiv | CCCCC[C@H](O)CC[C@H]1CCC(=O)[C@@H]1CCCCCCC(=O)O | fold change (FC) (Mus musculus [5]): 19 |
| 1 | 23 | 27 |  | 1.11 µgequiv | CS(=O)(=O)C(CCCCCCC(=O)O)CCCC(O)COc1ccc(F)cc1 (stereo not drawn) |  |
| 14 | 27 | 38 | 24 | 0.67 µgequiv | CCCCCC(O)CCCC(CCCCCCC(=O)O)S(C)(=O)=O (mixture of isomers) | fold change (FC) (Mus musculus [8]): 2; fold change (FC) (Homo sapiens [9]): 2.5; fold change (FC) (Homo sapiens [10]): 3.4; fold change (FC) (Homo sapiens [11]): 3.5; fold change (FC) (Homo sapiens [12]): 2.7; Stability [13]: Stable; Activity (Canis familiaris): inactive; Activity (Rattus norvegicus [14]): inactive; inhibition at 10 µg/mL (Lymphocyte [15]): 88%; inhibition at 1 µg/mL (Lymphocyte [16]): 30% |
| 0.7 | 2 | 10 |  |  | CCCCCC(O)CCCC(CCCCCCC(=O)O)S(=O)(=O)CCO (mixture of isomers) |  |
| 2.5 | 35 | 24 |  | 0.77 µgequiv | CCCCCC(O)CCCC(CCCCCCC(=O)O)SC (mixture of isomers) |  |
| 1.5 | 4 | 14 |  |  | CCCCCC(O)CCCC(CCCCCCC(=O)O)SCCO (mixture of isomers) |  |
| 4 | 40 | 57 |  | 7.14 µgequiv | CCCCCC(O)CCCC(CCCCCCC(=O)O)[S+](C)[O-] (mixture of isomers) |  |
|  | 0.5 | 1 |  |  | CCCCCC(O)CCCCCS(=O)(=O)CCCCCCCC(=O)O (racemic) |  |
| 54 |  |  |  |  | CCCCC[C@H](O)/C=C/[C@H]1[C@H](O)CC(=O)[C@@H]1CCCCCCC(=O)O [ALPROSTADIL] | fold change (FC) (Mus musculus [17]): 8; fold change (FC) (Mus musculus [18]): 29; fold change (FC) (Mus musculus [8]): 25; fold change (FC) (Homo sapiens [19]): 10; inhibition at 10 µg/mL (Lymphocyte [15]): 82% |
